By pEC50 is commonly meant −log10 of the EC50, conventionally taken in molar units.

The species named for one test is Homo sapiens. As to the kind of experiment: Selectivity ratio of EC50 for human OX2 receptor to EC50 for human OX1 receptor.
The next test has as its target T1, Orexin receptor type 2 (Homo sapiens, UniProt O43614).
T1 sequence (O43614 whole entry): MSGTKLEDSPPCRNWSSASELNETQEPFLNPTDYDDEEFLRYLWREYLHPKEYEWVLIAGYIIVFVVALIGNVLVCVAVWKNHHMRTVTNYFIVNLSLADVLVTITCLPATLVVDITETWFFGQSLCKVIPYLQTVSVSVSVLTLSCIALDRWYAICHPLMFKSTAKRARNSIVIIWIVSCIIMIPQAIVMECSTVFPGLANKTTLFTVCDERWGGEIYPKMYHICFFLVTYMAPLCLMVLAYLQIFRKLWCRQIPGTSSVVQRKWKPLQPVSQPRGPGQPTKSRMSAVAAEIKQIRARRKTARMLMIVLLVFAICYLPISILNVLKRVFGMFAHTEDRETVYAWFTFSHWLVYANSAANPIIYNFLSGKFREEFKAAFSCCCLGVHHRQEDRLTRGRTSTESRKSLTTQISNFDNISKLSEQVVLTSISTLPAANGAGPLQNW
As to the kind of experiment: Agonist activity at human OX2 receptor overexpressed in CHO-RD-HGA16 cells assessed as calcium mobilization after 15 mins by fluorescence assay. Format: functional, cell-based.

Test [1] has as its target T2, Orexin/Hypocretin receptor type 1 (Homo sapiens, UniProt O43613).
T2 sequence (O43613 whole entry): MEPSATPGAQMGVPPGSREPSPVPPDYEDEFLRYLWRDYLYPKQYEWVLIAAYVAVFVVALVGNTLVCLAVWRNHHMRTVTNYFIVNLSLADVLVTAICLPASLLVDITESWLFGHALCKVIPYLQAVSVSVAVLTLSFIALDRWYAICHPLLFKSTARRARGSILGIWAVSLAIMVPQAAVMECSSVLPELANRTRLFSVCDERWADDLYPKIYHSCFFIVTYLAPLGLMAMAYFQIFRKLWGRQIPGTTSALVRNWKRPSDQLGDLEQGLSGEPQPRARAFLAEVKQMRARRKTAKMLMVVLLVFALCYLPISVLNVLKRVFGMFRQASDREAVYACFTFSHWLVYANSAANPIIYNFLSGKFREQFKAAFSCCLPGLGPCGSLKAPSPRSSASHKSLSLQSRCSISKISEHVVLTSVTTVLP
The test is described as follows: Agonist activity at human OX1 receptor overexpressed in CHO-RD-HGA16 cells assessed as calcium mobilization after 15 mins by fluorescence assay. Type of test: functional, cell-based. An outline of the steps:
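EC50 from 8-point half-log concentration-response curves. Values are means of at least three independent experiments in duplicate, with SEM, or means of two independent duplicate experiments.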

pEC50: −log10 of the molar value. Where a SMILES comes first, the peptide text is derived from it.

On to `CC[C@H](C)[C@H](NC(=O)CNC(=O)[C@H](C)NC(=O)[C@H](C)NC(=O)[C@H](Cc1c[nH]cn1)NC(=O)[C@H](CC(N)=O)NC(=O)CNC(=O)[C@H](C)NC(=O)CNC(=O)[C@H](Cc1c[nH]cn1)NC(=O)[C@H](CC(C)C)NC(=O)[C@H](CC(C)C)NC(=O)[C@H](CCC(=O)O)NC(=O)[C@H](Cc1ccc(O)cc1)NC(=O)[C@H](CC(C)C)NC(=O)[C@@H](N)CCCN=C(N)N)C(=O)N[C@@H](CC(C)C)C(=O)N[C@H](C(=O)N[C@@H](CC(C)C)C(N)=O)[C@@H](C)O` (H-RLYELLHGAGNHAAGILTL-NH2), for which the Ratio EC50 in the test listed under Homo sapiens worked out at 15.
For `CC[C@H](C)[C@H](NC(=O)CNC(=O)[C@H](C)NC(=O)[C@H](C)NC(=O)[C@H](Cc1cnc[nH]1)NC(=O)[C@H](CC(N)=O)NC(=O)CNC(=O)[C@H](C)NC(=O)CNC(=O)[C@H](Cc1cnc[nH]1)NC(=O)[C@H](CC(C)C)NC(=O)[C@H](CC(C)C)NC(=O)[C@H](CCC(=O)O)NC(=O)[C@H](N)Cc1ccc(O)cc1)C(=O)N[C@@H](CC(C)C)C(=O)N[C@H](C(=O)N[C@@H](CC(C)C)C(N)=O)[C@@H](C)O`, the Ratio EC50 in the test listed under Homo sapiens turned out to be 2.4. Besides, the values for the pEC50 (on Orexin receptor type 2; in test [1]) were 5.49 and 5.87, respectively.
Turning to `CC[C@H](C)[C@H](NC(=O)CNC(=O)[C@H](C)NC(=O)[C@H](C)NC(=O)[C@H](Cc1c[nH]cn1)NC(=O)[C@H](CC(N)=O)NC(=O)CNC(=O)[C@H](C)NC(=O)CNC(=O)[C@H](Cc1c[nH]cn1)NC(=O)[C@H](CC(C)C)NC(=O)[C@H](CC(C)C)NC(=O)[C@H](CCC(=O)O)NC(=O)[C@@H](N)Cc1ccc(O)cc1)C(=O)N[C@@H](CC(C)C)C(=O)N[C@H](C(=O)N[C@@H](CC(C)C)C(N)=O)[C@@H](C)O`, the Ratio EC50 in the test filed under Homo sapiens was 23.
As for `CC[C@H](C)[C@H](NC(=O)CNC(=O)[C@H](C)NC(=O)[C@H](C)NC(=O)[C@@H](Cc1cnc[nH]1)NC(=O)[C@H](CC(N)=O)NC(=O)CNC(=O)[C@H](C)NC(=O)CNC(=O)[C@H](Cc1cnc[nH]1)NC(=O)[C@H](CC(C)C)NC(=O)[C@H](CC(C)C)NC(=O)[C@H](CCC(=O)O)NC(=O)[C@@H](N)Cc1ccc(O)cc1)C(=O)N[C@@H](CC(C)C)C(=O)N[C@H](C(=O)N[C@@H](CC(C)C)C(N)=O)[C@@H](C)O`, in the test listed under Homo sapiens, the Ratio EC50 was determined as 0.3. The results for the pEC50 (on Orexin receptor type 2; in test [1]) were 5.75 and 5.24, respectively.
On the same counts, the results for `CC[C@H](C)[C@H](NC(=O)CNC(=O)[C@H](C)NC(=O)[C@H](C)NC(=O)[C@H](Cc1c[nH]cn1)NC(=O)[C@H](CC(N)=O)NC(=O)CNC(=O)[C@H](C)NC(=O)CNC(=O)[C@H](Cc1c[nH]cn1)NC(=O)[C@H](CC(C)C)NC(=O)[C@@H](N)CC(C)C)C(=O)N[C@@H](CC(C)C)C(=O)N[C@H](C(=O)N[C@@H](CC(C)C)C(N)=O)[C@@H](C)O` (H-LLHGAGNHAAGILTL-NH2) are 0.7, 6.02 and 5.86.
`CC[C@H](C)[C@H](NC(=O)CNC(=O)[C@H](C)NC(=O)[C@H](C)NC(=O)[C@H](Cc1cnc[nH]1)NC(=O)[C@H](CC(N)=O)NC(=O)CNC(=O)[C@H](C)NC(=O)CNC(=O)[C@H](Cc1cnc[nH]1)NC(=O)[C@H](CC(C)C)NC(=O)[C@H](CC(C)C)NC(=O)[C@H](CCC(=O)O)NC(=O)[C@H](Cc1ccc(O)cc1)NC(=O)[C@H](CC(C)C)NC(=O)[C@@H](N)CCCNC(=N)N)C(=O)N[C@@H](CC(C)C)C(=O)N[C@H](C(=O)N[C@@H](CC(C)C)C(N)=O)[C@@H](C)O` (H-RLYELLHGAGNHAAGILTL-NH2): the pEC50 at Orexin receptor type 2 was 6.01; in test [1], 7.19.
On to `CC[C@H](C)[C@H](NC(=O)CNC(=O)[C@H](C)NC(=O)[C@H](C)NC(=O)[C@H](Cc1cnc[nH]1)NC(=O)[C@H](CC(N)=O)NC(=O)CNC(=O)[C@H](C)NC(=O)CNC(=O)[C@H](Cc1cnc[nH]1)NC(=O)[C@H](CC(C)C)NC(=O)[C@H](CC(C)C)NC(=O)[C@H](CCC(=O)O)NC(=O)[C@@H](N)Cc1ccc(O)cc1)C(=O)N[C@@H](CC(C)C)C(=O)N[C@H](C(=O)N[C@@H](CC(C)C)C(N)=O)[C@@H](C)O`, for which the results for the pEC50 (at Orexin receptor type 2; in test [1]) were 6.73 and 8.08, respectively.
